# Active and inactive are the calls of the source. No cut-off for these calls is given here.
# Experiments:
# Mus musculus [1] = assay: Neurotoxicity in albino CF1 mouse assessed as minimal motor impairment at 300 mg/kg, ip after 0.5 hrs by rotarod test; assay type: toxicity, organism-based; parameters: dose 300 mg/kg, route intraperitoneal; settings: in vivo
# Outline: (§1)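 Mice dosed ip at 30, 100 or 300 mg/kg, then tested 0.5 h and 4 h after administration in the MES or scMet test. Protection was recorded as animals protected over animals tested. Neurotoxicity was recorded as motor impairment or sedation, as animals affected over animals tested.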
# Mus musculus [2] = assay: Anticonvulsant activity in albino CF1 mouse assessed as protection against maximal electroshock-induced seizures at 100 mg/kg, ip after 4 hrs; assay type: functional, organism-based; parameters: dose 100 mg/kg; outline: as §1
# Rattus norvegicus [3] = assay: Neurotoxicity in pilocarpine-induced status epilepticus Sprague-Dawley albino rat model assessed as minimal motor impairment at 100 mg/kg, ip after 2 hrs by rotarod test; assay type: toxicity, organism-based; parameters: dose 100 mg/kg, route intraperitoneal; settings: in vivo
# Rattus norvegicus [4] = assay: Anticonvulsant activity in Sprague-Dawley albino rat assessed as protection against maximal electroshock-induced seizures at 30 mg/kg, po after 15 mins; assay type: functional, organism-based; parameters: dose 30 mg/kg
# Outline: (§2)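 Rats dosed orally. Anti-MES protection was scored as animals protected over animals tested at each time after dosing. Neurotoxicity was scored as motor impairment or sedation, as animals affected over animals tested.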
# Mus musculus [5] = assay: Neurotoxicity in albino CF1 mouse assessed as minimal motor impairment at 30 mg/kg, ip after 4 hrs by rotarod test; assay type: toxicity, organism-based; parameters: dose 30 mg/kg, route intraperitoneal; settings: in vivo; outline: as §1
# Rattus norvegicus [6] = assay: Neurotoxicity in pilocarpine-induced status epilepticus Sprague-Dawley albino rat model assessed as minimal motor impairment at 30 mg/kg, ip after 2 hrs by rotarod test; assay type: toxicity, organism-based; parameters: dose 30 mg/kg, route intraperitoneal; settings: in vivo
# Outline: (§3)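 Rat pilocarpine status epilepticus model: test carbamate given at 0 or 30 min after the first observed Racine stage 3 motor seizure, which marks SE onset. Neurotoxicity was scored within the same model.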
# Rattus norvegicus [7] = assay: Anticonvulsant activity in Sprague-Dawley albino rat assessed as protection against maximal electroshock-induced seizures at 30 mg/kg, po after 2 hrs; assay type: functional, organism-based; parameters: dose 30 mg/kg; outline: as §2
# Rattus norvegicus [8] = assay: Neurotoxicity in pilocarpine-induced status epilepticus Sprague-Dawley albino rat model assessed as minimal motor impairment at 30 mg/kg, ip after 0.5 hrs by rotarod test; assay type: toxicity, organism-based; parameters: dose 30 mg/kg, route intraperitoneal; settings: in vivo; outline: as §3
# Rattus norvegicus [9] = assay: Neurotoxicity in pilocarpine-induced status epilepticus Sprague-Dawley albino rat model assessed as minimal motor impairment at 100 mg/kg, ip after 1 hr by rotarod test; assay type: toxicity, organism-based; parameters: dose 100 mg/kg, route intraperitoneal; settings: in vivo
# Rattus norvegicus [10] = assay: Neurotoxicity in pilocarpine-induced status epilepticus Sprague-Dawley albino rat model assessed as minimal motor impairment at 300 mg/kg, ip after 2 hrs by rotarod test; assay type: toxicity, organism-based; parameters: dose 300 mg/kg, route intraperitoneal; settings: in vivo; outline: as §3
# Rattus norvegicus [11] = assay: Neurotoxicity in pilocarpine-induced status epilepticus Sprague-Dawley albino rat model assessed as minimal motor impairment at 100 mg/kg, ip after 0.5 hrs by rotarod test; assay type: toxicity, organism-based; parameters: dose 100 mg/kg, route intraperitoneal; settings: in vivo
# Rattus norvegicus [12] = assay: Neurotoxicity in pilocarpine-induced status epilepticus Sprague-Dawley albino rat model assessed as minimal motor impairment at 300 mg/kg, ip after 4 hrs by rotarod test; assay type: toxicity, organism-based; parameters: dose 300 mg/kg, route intraperitoneal; settings: in vivo; outline: as §3
# Mus musculus [13] = assay: Anticonvulsant activity in albino CF1 mouse assessed as protection against subcutaneous metrazol-induced seizures at 30 mg/kg, ip after 0.5 hrs; assay type: functional, organism-based; parameters: dose 30 mg/kg; outline: as §1
# Rattus norvegicus [14] = assay: Neurotoxicity in pilocarpine-induced status epilepticus Sprague-Dawley albino rat model assessed as minimal motor impairment at 100 mg/kg, ip after 0.25 hr by rotarod test; assay type: toxicity, organism-based; parameters: dose 100 mg/kg, route intraperitoneal; settings: in vivo
# Mus musculus [15] = assay: Anticonvulsant activity in albino CF1 mouse assessed as protection against subcutaneous metrazol-induced seizures at 30 mg/kg, ip after 4 hrs; assay type: functional, organism-based; parameters: dose 30 mg/kg; outline: as §1
# Rattus norvegicus [16] = assay: Neurotoxicity in pilocarpine-induced status epilepticus Sprague-Dawley albino rat model assessed as minimal motor impairment at 30 mg/kg, ip after 1 hr by rotarod test; assay type: toxicity, organism-based; parameters: dose 30 mg/kg, route intraperitoneal; settings: in vivo; outline: as §3
# Rattus norvegicus [17] = assay: Neurotoxicity in pilocarpine-induced status epilepticus Sprague-Dawley albino rat model assessed as minimal motor impairment at 30 mg/kg, ip after 4 hrs by rotarod test; assay type: toxicity, organism-based; parameters: dose 30 mg/kg, route intraperitoneal; settings: in vivo; outline: as §3
# Rattus norvegicus [18] = assay: Neurotoxicity in pilocarpine-induced status epilepticus Sprague-Dawley albino rat model assessed as minimal motor impairment at 300 mg/kg, ip after 0.25 hr by rotarod test; assay type: toxicity, organism-based; parameters: dose 300 mg/kg, route intraperitoneal; settings: in vivo; outline: as §3
# Mus musculus [19] = assay: Neurotoxicity in albino CF1 mouse assessed as minimal motor impairment at 30 mg/kg, ip after 0.5 hrs by rotarod test; assay type: toxicity, organism-based; parameters: dose 30 mg/kg, route intraperitoneal; settings: in vivo; outline: as §1
# Mus musculus [20] = assay: Anticonvulsant activity in albino CF1 mouse assessed as protection against maximal electroshock-induced seizures at 30 mg/kg, ip after 0.5 hrs; assay type: functional, organism-based; parameters: dose 30 mg/kg; outline: as §1
# Mus musculus [21] = assay: Anticonvulsant activity in albino CF1 mouse assessed as protection against subcutaneous metrazol-induced seizures at 100 mg/kg, ip after 4 hrs; assay type: functional, organism-based; parameters: dose 100 mg/kg; outline: as §1
# Rattus norvegicus [22] = assay: Neurotoxicity in pilocarpine-induced status epilepticus Sprague-Dawley albino rat model assessed as minimal motor impairment at 300 mg/kg, ip after 0.5 hrs by rotarod test; assay type: toxicity, organism-based; parameters: dose 300 mg/kg, route intraperitoneal; settings: in vivo; outline: as §3
# Mus musculus [23] = assay: Neurotoxicity in albino CF1 mouse assessed as minimal motor impairment at 300 mg/kg, ip after 4 hrs by rotarod test; assay type: toxicity, organism-based; parameters: dose 300 mg/kg, route intraperitoneal; settings: in vivo; outline: as §1
# Mus musculus [24] = assay: Anticonvulsant activity in albino CF1 mouse assessed as protection against subcutaneous metrazol-induced seizures at 300 mg/kg, ip after 0.5 hrs; assay type: functional, organism-based; parameters: dose 300 mg/kg; outline: as §1
# Rattus norvegicus [25] = assay: Neurotoxicity in pilocarpine-induced status epilepticus Sprague-Dawley albino rat model assessed as minimal motor impairment at 30 mg/kg, ip after 0.25 hr by rotarod test; assay type: toxicity, organism-based; parameters: dose 30 mg/kg, route intraperitoneal; settings: in vivo; outline: as §3
# Mus musculus [26] = assay: Neurotoxicity in albino CF1 mouse assessed as minimal motor impairment at 100 mg/kg, ip after 4 hrs by rotarod test; assay type: toxicity, organism-based; parameters: dose 100 mg/kg, route intraperitoneal; settings: in vivo; outline: as §1
# Rattus norvegicus [27] = assay: Neurotoxicity in pilocarpine-induced status epilepticus Sprague-Dawley albino rat model assessed as minimal motor impairment at 100 mg/kg, ip after 4 hrs by rotarod test; assay type: toxicity, organism-based; parameters: dose 100 mg/kg, route intraperitoneal; settings: in vivo
# Rattus norvegicus [28] = assay: Neurotoxicity in Sprague-Dawley albino rat assessed as minimal motor impairment at 30 mg/kg, po by rotarod test; assay type: toxicity, organism-based; parameters: dose 30 mg/kg, route oral; settings: in vivo; outline: as §2
# Mus musculus [29] = assay: Anticonvulsant activity in albino CF1 mouse assessed as protection against subcutaneous metrazol-induced seizures at 100 mg/kg, ip after 0.5 hrs; assay type: functional, organism-based; parameters: dose 100 mg/kg; outline: as §1
# Rattus norvegicus [30] = assay: Anticonvulsant activity in Sprague-Dawley albino rat assessed as protection against pilocarpine-induced status epilepticus at 65 mg/kg, ip; assay type: functional, organism-based; parameters: dose 65 mg/kg
# Outline: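 Pilocarpine status epilepticus model in rats. Number and severity of convulsive seizures were observed behaviourally.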
# Mus musculus [31] = assay: Anticonvulsant activity in albino CF1 mouse assessed as protection against maximal electroshock-induced seizures at 300 mg/kg, ip after 4 hrs; assay type: functional, organism-based; parameters: dose 300 mg/kg; outline: as §1
# Mus musculus [32] = assay: Anticonvulsant activity in albino CF1 mouse assessed as protection against maximal electroshock-induced seizures at 300 mg/kg, ip after 0.5 hrs; assay type: functional, organism-based; parameters: dose 300 mg/kg; outline: as §1
# Mus musculus [33] = assay: Anticonvulsant activity in albino CF1 mouse assessed as protection against maximal electroshock-induced seizures at 30 mg/kg, ip after 4 hrs; assay type: functional, organism-based; parameters: dose 30 mg/kg; outline: as §1
# Rattus norvegicus [34] = assay: Anticonvulsant activity in Sprague-Dawley albino rat assessed as protection against maximal electroshock-induced seizures at 30 mg/kg, po after 4 hrs; assay type: functional, organism-based; parameters: dose 30 mg/kg; outline: as §2
# Mus musculus [35] = assay: Anticonvulsant activity in albino CF1 mouse assessed as protection against subcutaneous metrazol-induced seizures at 300 mg/kg, ip after 4 hrs; assay type: functional, organism-based; parameters: dose 300 mg/kg; outline: as §1
# Rattus norvegicus [36] = assay: Anticonvulsant activity in Sprague-Dawley albino rat assessed as protection against maximal electroshock-induced seizures at 30 mg/kg, po after 30 mins; assay type: functional, organism-based; parameters: dose 30 mg/kg; outline: as §2
# Rattus norvegicus [37] = assay: Anticonvulsant activity in Sprague-Dawley albino rat assessed as protection against maximal electroshock-induced seizures at 30 mg/kg, po after 1 hr; assay type: functional, organism-based; parameters: dose 30 mg/kg; outline: as §2
# Rattus norvegicus [38] = assay: Protective index, ratio of TD50 for po dosed Sprague-Dawley albino rat by rotarod test to ED50 for po dosed Sprague-Dawley albino rat by subcutaneous metrazol seizures test; assay type: functional
# Outline: (§4)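 Protective index calculated as TD50/ED50, with TD50 and ED50 taken from the same species and dosing route.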
# Rattus norvegicus [39] = assay: Anticonvulsant activity in po dosed Sprague-Dawley albino rat assessed as protection against subcutaneous metrazol-induced seizures; assay type: functional
# Outline: (§5)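 Quantitative testing: rats dosed orally or ip in MES and scMet tests, and mice dosed ip, including the 6 Hz (32 mA) psychomotor seizure test. ED50 and TD50 were reported in mg/kg with ranges in parentheses. Protective index was calculated as TD50/ED50.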
# Rattus norvegicus [40] = assay: Anticonvulsant activity in po dosed Sprague-Dawley albino rat assessed as protection against maximal electroshock-induced seizures; assay type: functional; outline: as §5
# Rattus norvegicus [41] = assay: Protective index, ratio of TD50 for po dosed Sprague-Dawley albino rat by rotarod test to ED50 for po dosed Sprague-Dawley albino rat by maximal electroshock seizures test; assay type: functional; outline: as §4
# [42] = Neurotoxicity in po dosed Sprague-Dawley albino rat assessed as minimal motor impairment by rotarod test; assay type: toxicity, organism-based; settings: in vivo
# Outline: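 Rats dosed orally; 4 rats per time point after dosing. Neurotoxicity was scored as motor impairment or sedation and reported as number of animals affected over number tested.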
compound,measurement,setting,value
CCC(C)CCOC(N)=O (racemic),Activity,Mus musculus [1],Toxic
same,Activity,Mus musculus [2],inactive
same,Activity,Rattus norvegicus [3],Non-toxic
same,Activity,Rattus norvegicus [4],inactive
same,Activity,Mus musculus [5],Non-toxic
same,Activity,Rattus norvegicus [6],Non-toxic
same,Activity,Rattus norvegicus [7],inactive
same,Activity,Rattus norvegicus [8],Non-toxic
same,Activity,Rattus norvegicus [9],Non-toxic
same,Activity,Rattus norvegicus [10],Non-toxic
same,Activity,Rattus norvegicus [11],Toxic
same,Activity,Rattus norvegicus [12],Non-toxic
same,Activity,Mus musculus [13],inactive
same,Activity,Rattus norvegicus [14],Toxic
same,Activity,Mus musculus [15],inactive
same,Activity,Rattus norvegicus [16],Non-toxic
same,Activity,Rattus norvegicus [17],Non-toxic
same,Activity,Rattus norvegicus [18],Toxic
same,Activity,Mus musculus [19],Non-toxic
same,Activity,Mus musculus [20],inactive
same,Activity,Mus musculus [21],inactive
same,Activity,Rattus norvegicus [22],Toxic
same,Activity,Mus musculus [23],Non-toxic
same,Activity,Mus musculus [24],inactive
same,Activity,Rattus norvegicus [25],Non-toxic
same,Activity,Mus musculus [26],Non-toxic
same,Activity,Rattus norvegicus [27],Non-toxic
same,Activity,Rattus norvegicus [28],Non-toxic
same,Activity,Mus musculus [29],inactive
same,Activity,Rattus norvegicus [30],Active
same,Activity,Mus musculus [31],inactive
same,Activity,Mus musculus [32],Active
same,Activity,Mus musculus [33],inactive
same,Activity,Rattus norvegicus [34],inactive
same,Activity,Mus musculus [35],inactive
same,Activity,Rattus norvegicus [36],inactive
same,Activity,Rattus norvegicus [37],inactive
NC(=O)OC[C@@H](O)c1ccccc1Cl [CARISBAMATE],Ratio TD50/ED50,Rattus norvegicus [38],2.4
same,ED50,Rattus norvegicus [39],58 mg/kg
same,ED50,Rattus norvegicus [40],8 mg/kg
same,Ratio TD50/ED50,Rattus norvegicus [41],18
same,TD50,[42],137 mg/kg
